MPTP inh: blocks calcium-induced mitochondrial swelling; AID 602449; isolated mouse mitochondria, Ca2+ swelling absorbance, 30 min; 360,000 tested, 1.4% active; inhibition, % at 10 µM;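 active means inhibition of 50% or more, scaled per plate between neutral and stimulator controls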;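 further: 0% = DMSO wells given calcium and 100% = 1 mM EGTA wells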
CHOP inh: inhibitors of CHOP induction in ER stress response; CHO-K1 CHOP-promoter luciferase, tunicamycin-induced, 15-18 h; inhibition, % at 10 µM; 220,000 tested, 3.8% active;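 active means compounds that reduced the stress-induced luciferase reporter signal by more than about 70% of percent inhibition, limit read from the data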;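 further: 0% = tunicamycin plus vehicle and 100% = wells without tunicamycin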
aDG glyco up: alpha-DG glycosylation activation | Pro5-aDG cells, alpha-DG glycosylation AlphaScreen (IIH6); 0% Pro5, 100% B10-LARGE cell signal | activation, % at 10 µM | 360,000 tested, 0.22% active | AID 624168;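 active means activation of at least 8% versus controls, or a plate z-score of at least 8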;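 further: Pro5 are CHO cells carrying HIG-tagged alpha-DG that lacks glycosylation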
UPR XBP1 act: activators of adaptive arm of unfolded protein response (XBP1). CHO-XBP1 luciferase reporter, IRE1-XBP1 UPR activation, luminescence; percent of tunicamycin response, DMSO as zero. activation, % at 20 µM. 330,000 tested, 0.33% active;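 active means versus positive control, 20 µM dose yields 30% or more activation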;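 further: 100% = tunicamycin at 10 µg/mL and 0% = DMSO only wells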
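Material: CHO-XBP1 cells stably carrying IRE1-XBP1-driven luciferase reporter | Medium: F12 with 10% serum | Compound dosing: 20 µM single concentration, DMSO 1% | Incubation: Overnight seeding at 37 °C, 6 h compound treatment at 37 °C | Detection: Steady-Glo luminescence read | Read-out basis: % activation of reporter signal versus tunicamycin and DMSO controls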
UPR CHOP act: apoptotic UPR (CHOP) activation; 330,000 tested, 0.34% active; CHO-CHOP luciferase reporter, luminescence; percent of tunicamycin response over DMSO baseline; activation, % at 10 µM;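 active means at 10 µM dose, activation of 40% or more, normalized to positive control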;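 further: 100% = tunicamycin at 10 µg/mL and 0% = DMSO alone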
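Assay system: CHO cells with stable CHOP pathway luciferase reporter; Buffer or medium: F12 plus 10% serum; Times: 16-18 h cell attachment, then 6 h compound exposure, 37 °C; Signal: luciferase luminescence; Read-out basis: percent activation relative to tunicamycin control; Control set: tunicamycin high control, DMSO low control.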
NR3A LBD binder: modulates the human NR3A ligand-binding domain; NR3A LBD differential scanning fluorimetry, Tm shift; 0% = protein alone, 100% = glycine-bound protein; 340,000 tested, 2.5% active; Tm shift relative to glycine control, % at 25 µM;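 active means melting temperature shift of at least 10% of the positive control shift, at one fixed dose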
An asterisk follows results filed as active. Rows were chosen to be rich in hits. Some 5.6% of all compounds tested hit in one or more screens of this group.

O=C(NCCC1CCCCN1S(=O)(=O)c1ccc(F)cc1)C(=O)NCC1CCCO1 (centres undefined) was read as MPTP inh -0.4, aDG glyco up -0.2, UPR XBP1 act -0.7, UPR CHOP act 1.3 and NR3A LBD binder -0.3.
CCOC(=O)c1nc(Nc2ccc(C(=O)O)cc2)c2ccccc2n1 was read as MPTP inh 0.7, CHOP inh 11.4, aDG glyco up 0.0, UPR XBP1 act -2.8, UPR CHOP act 1.2 and NR3A LBD binder 13.6*.
CCOc1cccc(NC(=O)C2CC(=O)N(C)C(=Nc3ccccc3)S2)c1 (centres undefined) was read as MPTP inh 1.0, CHOP inh 32.4, aDG glyco up 0.1, UPR XBP1 act 2.5, UPR CHOP act -1.2 and NR3A LBD binder -15.8.
For O=S(=O)(c1ccccc1)c1ccc(C(F)(F)F)cn1 the results were MPTP inh -0.8, CHOP inh 4.2, aDG glyco up 0.0, UPR XBP1 act -0.2, UPR CHOP act 1.6 and NR3A LBD binder -0.2.
Cc1cc(C)cc(-n2nnc(C(=O)NCc3ccc(Cl)cc3)c2N)c1 was read as MPTP inh 0.0, CHOP inh 6.8, aDG glyco up 0.5, UPR XBP1 act -1.4, UPR CHOP act 1.9 and NR3A LBD binder 32.1*.
Screening Clc1cccc(COn2c(-c3ccc(Cl)cc3Cl)nc3ncccc32)c1 returned MPTP inh -5.9, CHOP inh 74.0*, aDG glyco up -0.2, UPR XBP1 act -2.2, UPR CHOP act -0.3 and NR3A LBD binder -9.6.
`CCn1c(C)c(C(C)=O)c(NCc2ccccc2)nc1=S` gave MPTP inh -0.9, CHOP inh 12.6, aDG glyco up 0.2, UPR XBP1 act -3.5, UPR CHOP act -0.8 and NR3A LBD binder 13.7*.
Screening O=C(Nc1ccccc1Cl)Nc1ccccc1Cl returned MPTP inh 1.6, CHOP inh -5.7, aDG glyco up -0.1, UPR XBP1 act 0.8, UPR CHOP act 2.9 and NR3A LBD binder -2.5.
Cc1cc(C)n(C(=O)Cn2nc(C)c(Br)c2C)n1 was read as MPTP inh -0.3, aDG glyco up 0.0, UPR XBP1 act -2.2, UPR CHOP act 4.1 and NR3A LBD binder 0.1.
Screening O=c1[nH]c(O)c(/C=C2\C=Nc3ccccc32)[nH]1 returned MPTP inh -1.5, CHOP inh 8.8, aDG glyco up 0.0 and NR3A LBD binder 31.2*.
COC(=O)Cn1c(=NC(=O)c2nc3ccccc3s2)sc2cc(S(C)(=O)=O)ccc21 was read as CHOP inh -82.7, UPR XBP1 act 41.7* and UPR CHOP act 2.2.
For Cc1ccc2c(c1)c1c3n2CCN(C(=O)CCl)C3CCC1 (centres undefined) the results were MPTP inh 0.2, aDG glyco up 0.5, UPR XBP1 act 1.1, UPR CHOP act 26.3 and NR3A LBD binder 2.4.
Screening COCCN1Cc2cccc(C(=O)Nc3cccc(OC)c3)c2C1=O returned MPTP inh -1.3, CHOP inh -5.3, aDG glyco up -0.4, UPR XBP1 act -2.9, UPR CHOP act 2.1 and NR3A LBD binder 18.7*.
`CCOc1ccc(S(=O)(=O)n2cc(-c3ccc(F)cc3)c(N)n2)cc1` gave MPTP inh -0.1, CHOP inh 95.3*, aDG glyco up 0.2, UPR XBP1 act -0.3, UPR CHOP act 1.9 and NR3A LBD binder -3.0.
CCC(C(=O)NCc1ccco1)N(C(=O)CNS(=O)(=O)c1ccccc1)c1ccc(F)cc1 (centres undefined) was read as MPTP inh 0.9, aDG glyco up 0.2, UPR XBP1 act 1.3, UPR CHOP act 1.4 and NR3A LBD binder -0.2.
Screening Cc1c(NC(=O)COC(=O)c2cccc(F)c2)c(=O)n(-c2ccccc2)n1C returned MPTP inh 0.3 and aDG glyco up -0.1.
`COc1ccc(C(=O)Nc2ccc3[nH]ncc3c2)cc1` gave MPTP inh -0.2, aDG glyco up 0.0, UPR XBP1 act -5.1, UPR CHOP act 0.9 and NR3A LBD binder 11.7*.
Screening Cc1cc(C)nc(N2CCCC(C(=O)NCc3cccc(C(F)(F)F)c3)C2)n1 (centres undefined) returned MPTP inh 0.3, CHOP inh 82.9*, aDG glyco up 0.0, UPR XBP1 act -1.1, UPR CHOP act -1.4 and NR3A LBD binder -0.8.
Screening Cc1cc(Nc2ccc([N+](=O)[O-])cc2)c2ccccc2n1 returned MPTP inh 1.6, aDG glyco up 0.2, UPR XBP1 act 0.5, UPR CHOP act 0.4 and NR3A LBD binder -0.7.
`C/C(O)=C(/C#N)c1nc2ccccc2[nH]1` gave MPTP inh -1.7, CHOP inh 6.8, aDG glyco up -0.1, UPR XBP1 act -2.5, UPR CHOP act -2.1 and NR3A LBD binder 0.1.
O=C(CSc1ccc(Cl)cc1)Nc1ccc(-c2nc3ccccc3[nH]2)cc1 was read as MPTP inh 0.6, CHOP inh 15.5, aDG glyco up -0.3, UPR XBP1 act 1.4, UPR CHOP act 1.7 and NR3A LBD binder 37.5*.
Screening Cc1ccc(S(=O)(=O)N2CCCC2C(=O)Nc2nc3ccccc3s2)cc1 (centres undefined) returned MPTP inh 0.7, CHOP inh 23.5, aDG glyco up 0.3, UPR XBP1 act 1.0, UPR CHOP act -0.7 and NR3A LBD binder -1.3.
Screening N#Cc1nc(-c2ccc(OCc3ccc(Cl)cc3)cc2)oc1N1CCC(C(N)=O)CC1 returned MPTP inh 1.5, aDG glyco up 0.2, UPR XBP1 act 0.5, UPR CHOP act 2.7 and NR3A LBD binder 27.7*.
`COc1ccc(Nc2ncnc3sc(-c4ccccc4)cc23)cc1OC` gave MPTP inh 18.1, CHOP inh 43.7, aDG glyco up 0.3, UPR XBP1 act -2.5, UPR CHOP act 0.6 and NR3A LBD binder 12.6*.
`O=[N+]([O-])c1nn(-c2ccc3c(c2)OCCO3)n(O)c1=NCCCO` gave MPTP inh -0.6, CHOP inh 32.3, aDG glyco up 0.3, UPR XBP1 act 0.8, UPR CHOP act 1.6 and NR3A LBD binder 1.6.
CCC(C)(C)NC(=O)C(OC(=O)c1cc2sccc2n1C)c1ccc(OC)cc1 (centres undefined) was read as MPTP inh 1.6, CHOP inh 79.3*, aDG glyco up 0.1, UPR XBP1 act -7.3, UPR CHOP act -0.4 and NR3A LBD binder 0.8.
Screening CC(C)(C)OC(=O)[C@H](Cc1ccccc1)NC(=O)c1[nH]cnc1C(=O)Nc1cccc(Cl)c1 returned MPTP inh 1.4, CHOP inh 28.8, aDG glyco up 0.4, UPR XBP1 act 4.7, UPR CHOP act 2.0 and NR3A LBD binder -14.5.
`CCN(CC)CCNCc1ccc(-c2ccc(Cl)cc2)o1` gave MPTP inh 1.4, CHOP inh 82.0*, aDG glyco up 0.1, UPR XBP1 act 1.1, UPR CHOP act -2.5 and NR3A LBD binder 2.2.

From PubChem
